{"source": "ChEMBL document CHEMBL4371075", "about": "“α-Amino Diphenyl Phosphonates as Novel Inhibitors of Escherichia coli ClpP Protease” (J Med Chem, 2019)", "data": [{"biological_target": "ATP-dependent Clp protease proteolytic subunit (Escherichia coli (strain K12)) (UniProt P0A6G7)", "sequence (P0A6G7 whole entry)": "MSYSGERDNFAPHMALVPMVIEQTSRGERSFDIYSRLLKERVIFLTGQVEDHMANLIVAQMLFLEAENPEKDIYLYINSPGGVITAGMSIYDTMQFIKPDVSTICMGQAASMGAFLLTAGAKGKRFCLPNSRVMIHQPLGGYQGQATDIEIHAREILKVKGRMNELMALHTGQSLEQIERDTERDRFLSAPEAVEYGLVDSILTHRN", "assay": "Inhibition of Escherichia coli C-terminal His6-tagged ClpP expressed Escherichia coli SG1146a at 200 uM using Suc-LY-AMC as substrate preincubated for 10 mins followed by substrate addition and measured over 1 hr by fluorescence assay relative to control", "procedure,_shortened": "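E. coli ClpP (625 nM) in 100 mM NaCl, 100 mM Hepes pH 7.5, 0.05% Brij 35, preincubated with compound (200 µM final, triplicates) 10 min at 30 °C. Suc-LY-AMC added (75 µM), fluorescence (ex 350/em 435 nm) followed over 1 h at 30 °C. Inhibition relative to 2% DMSO vehicle; Z-LY-CMK (200 µM) positive control; plates valid at Z' > 0.6.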", "units": {"inhibition": "%"}, "values": [{"smiles": "N=C(N)N1CCC(C(NC(=O)/C=C\\c2ccccc2)P(=O)(Oc2ccccc2)Oc2ccccc2)CC1", "note": "(configuration not stated)", "inhibition": 11}, {"smiles": "N=C(N)N1CCC(C(NC(=O)/C=C/c2ccccc2)P(=O)(Oc2ccccc2)Oc2ccccc2)CC1", "note": "(configuration not stated)", "inhibition": 18}, {"smiles": "O=C(NC(Cc1ccc(F)cc1)P(=O)(Oc1ccccc1)Oc1ccccc1)OCc1ccccc1", "note": "(configuration not stated)", "inhibition": 13}, {"smiles": "N#Cc1cc(C(NC(=O)OCc2ccccc2)P(=O)(Oc2ccccc2)Oc2ccccc2)ccc1N1CCNCC1", "note": "(configuration not stated)", "inhibition": 10}, {"smiles": "COC(=O)NC(c1cccc2c([N+](=O)[O-])cccc12)P(=O)(Oc1ccccc1)Oc1ccccc1", "note": "(configuration not stated)", "inhibition": 17}, {"smiles": "O=C(NC(c1cccnc1)P(=O)(Oc1ccccc1)Oc1ccccc1)OCc1ccccc1", "note": "(configuration not stated)", "inhibition": 27}, {"smiles": "CC(=O)Nc1ccc(C(NC(=O)OCc2ccccc2)P(=O)(Oc2ccccc2)Oc2ccccc2)cc1", "note": "(configuration not stated)", "inhibition": 8}, {"smiles": "O=C(NC(Cc1ccccc1)P(=O)(Oc1ccccc1)Oc1ccccc1)OCc1ccccc1", "note": "(configuration not stated)", "inhibition": 7}, {"smiles": "O=C(NC(Cc1ccc(O)cc1)P(=O)(O)Oc1ccccc1)OCc1ccccc1", "note": "(configuration not stated)", "inhibition": 11}, {"smiles": "N=C(N)Nc1ccc(CC(NC(=O)OCCC(F)(F)C(F)(F)C(F)(F)C(F)(F)C(F)(C(F)(F)F)C(F)(F)F)P(=O)(Oc2ccccc2)Oc2ccccc2)cc1", "note": "(configuration not stated)", "inhibition": 55}, {"smiles": "C#CCCCOC(=O)NC(Cc1ccc(NC(=N)N)cc1)P(=O)(Oc1ccccc1)Oc1ccccc1", "note": "(configuration not stated)", "inhibition": 23}, {"smiles": "O=C(NC(c1ccc(NC(=O)C(F)(F)F)cc1)P(=O)(Oc1ccccc1)Oc1ccccc1)OCc1ccccc1", "note": "(configuration not stated)", "inhibition": 15}, {"smiles": "COP(=O)(Oc1ccccc1)C(Cc1ccc(O)cc1)NC(=O)OCc1ccccc1", "note": "(configuration not stated)", "inhibition": 14}, {"smiles": "CC(=O)Nc1ccc(OP(=O)(Oc2ccc(NC(C)=O)cc2)C(Cc2ccccc2)NC(=O)OCc2ccccc2)cc1", "note": "(configuration not stated)", "inhibition": 9}, {"smiles": "O=C(NC(CC1CCNCC1)P(=O)(Oc1ccccc1)Oc1ccccc1)OCc1ccccc1", "note": "(configuration not stated)", "inhibition": 16}, {"smiles": "CSCCC(NC(=O)[C@H](CCCCN)NC(=O)OCc1ccccc1)P(=O)(Oc1ccccc1)Oc1ccccc1", "note": "(some centres not stated)", "inhibition": 4}, {"smiles": "N#C[C@H](Cc1ccccc1)NC(=O)OCc1ccccc1", "inhibition": "< 1"}, {"smiles": "Nc1cccc(C(NC(=O)OCc2ccc3c(c2)OCO3)P(=O)(Oc2ccccc2)Oc2ccccc2)c1", "note": "(configuration not stated)", "inhibition": 20}, {"smiles": "COC(=O)NC(c1cccc(N)c1)P(=O)(Oc1ccccc1)Oc1ccccc1", "note": "(configuration not stated)", "inhibition": 7}, {"smiles": "O=C(NC(CCc1ccccc1)P(=O)(Oc1ccccc1)Oc1ccccc1)OCc1ccccc1", "note": "(configuration not stated)", "inhibition": "< 1"}, {"smiles": "CC(C)C[C@H](NC(=O)OCc1ccccc1)C(=O)NC(Cc1ccc(O)cc1)P(=O)(Oc1ccccc1)Oc1ccccc1", "note": "(some centres not stated)", "inhibition": "< 1"}, {"smiles": "Nc1ccc2cc(C(NC(=O)OCc3ccccc3)P(=O)(Oc3ccccc3)Oc3ccccc3)ccc2c1", "note": "(configuration not stated)", "inhibition": "< 1"}, {"smiles": "O=C(NC(c1cccc2ccccc12)P(=O)(Oc1ccccc1)Oc1ccccc1)OCc1ccccc1", "note": "(configuration not stated)", "inhibition": 6}, {"smiles": "Nc1ccc(C(NC(=O)OCc2c(F)c(F)c(F)c(F)c2F)P(=O)(Oc2ccccc2)Oc2ccccc2)cc1", "note": "(configuration not stated)", "inhibition": 28}, {"smiles": "NCCOC(=O)NC(c1ccc(NC(=O)C(F)(F)F)cc1)P(=O)(Oc1ccccc1)Oc1ccccc1", "note": "(configuration not stated)", "inhibition": 73}, {"smiles": "COC(=O)NC(c1ccc(NC(=O)C(F)(F)F)cc1)P(=O)(Oc1ccccc1)Oc1ccccc1", "note": "(configuration not stated)", "inhibition": 64}, {"smiles": "COC(=O)NC(c1cccc(C(=N)N)c1)P(=O)(Oc1ccccc1)Oc1ccccc1", "note": "(configuration not stated)", "inhibition": 30}, {"smiles": "N=C(N)Nc1ccc(CC(NC(=O)OCc2c(F)c(F)c(F)c(F)c2F)P(=O)(Oc2ccccc2)Oc2ccccc2)cc1", "note": "(configuration not stated)", "inhibition": 25}, {"smiles": "COC(=O)NC(Cc1ccc(C(F)(F)F)cc1)P(=O)(Oc1ccc(NC(C)=O)cc1)Oc1ccc(NC(C)=O)cc1", "note": "(configuration not stated)", "inhibition": 20}, {"smiles": "COC(=O)NC(c1cccc(N)c1)P(=O)(Oc1ccc(NC(C)=O)cc1)Oc1ccc(NC(C)=O)cc1", "note": "(configuration not stated)", "inhibition": 12}, {"smiles": "O=C(NC(Cc1ccc2ccccc2c1)P(=O)(Oc1ccccc1)Oc1ccccc1)OCc1ccccc1", "note": "(configuration not stated)", "inhibition": "< 1"}, {"smiles": "N=C(NO)c1cccc(C(Nc2ncccn2)P(=O)(Oc2ccccc2)Oc2ccccc2)c1", "note": "(configuration not stated)", "inhibition": 23}, {"smiles": "CC(=O)Nc1ccc(OP(=O)(Oc2ccc(NC(C)=O)cc2)C(NC(=O)OCc2ccccc2)c2cccc(N)c2)cc1", "note": "(configuration not stated)", "inhibition": 21}, {"smiles": "CC(=O)Nc1ccc(OP(=O)(Oc2ccc(NC(C)=O)cc2)C(Cc2ccc(C(F)(F)F)cc2)NC(=O)OCc2ccccc2)cc1", "note": "(configuration not stated)", "inhibition": 1}, {"smiles": "N=C(N)c1ccc(C(NC(=O)OCc2ccccc2)P(=O)(Oc2ccccc2)Oc2ccccc2)cc1", "note": "(configuration not stated)", "inhibition": 30}, {"smiles": "CC(C)C[C@H](NC(=O)OCc1ccccc1)C(=O)N[C@H](C#N)Cc1ccc(O)cc1", "inhibition": 13}, {"smiles": "CC(C)CC(NC(=O)OCc1ccccc1)P(=O)(Oc1ccccc1)Oc1ccccc1", "note": "(configuration not stated)", "inhibition": 4}, {"smiles": "CN(C)c1ccc(C(NC(=O)OCc2ccccc2)P(=O)(Oc2ccccc2)Oc2ccccc2)c2ccccc12", "note": "(configuration not stated)", "inhibition": "< 1"}, {"smiles": "N=C(N)Nc1ccc(C(NC(=O)OCc2ccccc2)P(=O)(Oc2ccccc2)Oc2ccccc2)cc1", "note": "(configuration not stated)", "inhibition": 29}, {"smiles": "N=C(N)Nc1cccc2c(C(NC(=O)OCc3ccccc3)P(=O)(Oc3ccccc3)Oc3ccccc3)cccc12", "note": "(configuration not stated)", "inhibition": 38}, {"smiles": "Nc1ccc(C(NC(=O)OCCCC(F)(F)F)P(=O)(Oc2ccccc2)Oc2ccccc2)cc1", "note": "(configuration not stated)", "inhibition": "< 1"}, {"smiles": "O=C(NC(c1ccc([N+](=O)[O-])cc1)P(=O)(Oc1ccccc1)Oc1ccccc1)OCc1ccccc1", "note": "(configuration not stated)", "inhibition": 71}, {"smiles": "N=C(N)N1CCC(C(NS(=O)(=O)CCOc2ccccc2)P(=O)(Oc2ccccc2)Oc2ccccc2)CC1", "note": "(configuration not stated)", "inhibition": 27}, {"smiles": "N=C(N)N1CCC(C(Nc2ncc(-c3ccccc3)cn2)P(=O)(Oc2ccccc2)Oc2ccccc2)CC1", "note": "(configuration not stated)", "inhibition": 12}, {"smiles": "COc1ccc(CC(=O)NC(C2CCN(C(=N)N)CC2)P(=O)(Oc2ccccc2)Oc2ccccc2)cc1", "note": "(configuration not stated)", "inhibition": 13}, {"smiles": "NCCOc1ccc(C(NC(=O)OCc2ccccc2)P(=O)(Oc2ccccc2)Oc2ccccc2)cc1", "note": "(configuration not stated)", "inhibition": 15}, {"smiles": "CS(=O)(=O)Nc1ccc(CCC(NC(=O)OCc2ccccc2)P(=O)(Oc2ccccc2)Oc2ccccc2)cc1", "note": "(configuration not stated)", "inhibition": 10}, {"smiles": "N=C(N)Nc1ccc(C(NC(=O)OCc2c(F)c(F)c(F)c(F)c2F)P(=O)(Oc2ccccc2)Oc2ccccc2)cc1", "note": "(configuration not stated)", "inhibition": 48}, {"smiles": "COC(=O)NC(Cc1ccc(NC(=N)N)cc1)P(=O)(Oc1ccccc1)Oc1ccccc1", "note": "(configuration not stated)", "inhibition": 27}, {"smiles": "N#Cc1cccc(C(NC(=O)OCc2ccccc2)P(=O)(Oc2ccccc2)Oc2ccccc2)c1", "note": "(configuration not stated)", "inhibition": 15}, {"smiles": "N#C[C@H](Cc1ccc(O)cc1)NC(=O)OCc1ccccc1", "inhibition": "< 1"}, {"smiles": "CN(C)c1ccc(C(NC(=O)OCc2ccccc2)P(=O)(Oc2ccccc2)Oc2ccccc2)cc1NS(C)(=O)=O", "note": "(configuration not stated)", "inhibition": 46}, {"smiles": "N=C(N)Nc1ccc(C(NS(=O)(=O)c2ccc(C(F)(F)F)cc2)P(=O)(Oc2ccccc2)Oc2ccccc2)cc1", "note": "(configuration not stated)", "inhibition": 27}, {"smiles": "O=C(NC(COCc1ccccc1)P(=O)(Oc1ccccc1)Oc1ccccc1)OCc1ccccc1", "note": "(configuration not stated)", "inhibition": 4}, {"smiles": "CN(C)C(=O)Nc1ccc(CC(NC(=O)OCc2ccccc2)P(=O)(Oc2ccccc2)Oc2ccccc2)cc1", "note": "(configuration not stated)", "inhibition": 9}, {"smiles": "CN(C)C(=O)Nc1ccc(C(NC(=O)OCc2ccccc2)P(=O)(Oc2ccccc2)Oc2ccccc2)cc1", "note": "(configuration not stated)", "inhibition": 22}, {"smiles": "O=C(NC(c1ccc2c(c1)OCO2)P(=O)(Oc1ccccc1)Oc1ccccc1)OCc1ccccc1", "note": "(configuration not stated)", "inhibition": 6}, {"smiles": "N=C(N)NCCCC(NC(=O)OCc1ccccc1)P(=O)(Oc1ccccc1)Oc1ccccc1", "note": "(configuration not stated)", "inhibition": 15}, {"smiles": "N=C(N)N1CCC(C(NC(=O)/C=C/c2ccc3c(c2)OCO3)P(=O)(Oc2ccccc2)Oc2ccccc2)CC1", "note": "(configuration not stated)", "inhibition": 4}, {"smiles": "Nc1ccc(C(NC(=O)OCCOc2ccccc2)P(=O)(Oc2ccccc2)Oc2ccccc2)cc1", "note": "(configuration not stated)", "inhibition": 1}, {"smiles": "O=C(NC(C1CCNCC1)P(=O)(Oc1ccccc1)Oc1ccccc1)OCc1ccccc1", "note": "(configuration not stated)", "inhibition": 30}, {"smiles": "O=C(NC(c1cc([N+](=O)[O-])ccc1Cl)P(=O)(Oc1ccccc1)Oc1ccccc1)OCc1ccccc1", "note": "(configuration not stated)", "inhibition": 6}]}]}
